Results: ChEMBL document CHEMBL3425411, “Synthesis of β-Carboline-Based N-Heterocyclic Carbenes and Their Antiproliferative and Antimetastatic Activities against Human Breast Cancer Cells” (J Med Chem, 2015)
Calls of active or inactive are those of the source. The rule behind the calls is not given here.

Assays:
MDA-MB-231 [1] = test: Induction of apoptosis in human MDA-MB-231 cells assessed as late apoptotic cells at 12.5 uM after 24 hrs by annexin V-propidium iodide/Alexa Fluor 488 staining-based flow cytometric analysis (reference value: 2.08 to 3.78%); type: functional
Method in brief: (§1)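 MDA-MB-231 cells, about 2 × 10⁵ per well, seeded in triplicate and treated for 24 h in RPMI-1640 with 10% FBS. Stained with Alexa Fluor 488 annexin V and propidium iodide, then read by flow cytometry. AV+/PI+ events were counted as late apoptotic and reported as percentage of cells relative to control. Three independent experiments, mean ± SEM.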

[2] = molecular target: c-Jun N-terminal kinase, JNK (Homo sapiens) (UniProt P45983+P53779+P45984); test: Inhibition of SAPK/JNK phosphorylation in human MDA-MB-231 cells at 7.5 to 10 uM after 24 hrs by Western blot analysis; type: cell-based
Method in brief: (§2)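 MDA-MB-231 cells treated 24 h, then lysed in RIPA buffer. 40 μg protein run on 10–15% SDS–PAGE and transferred to PVDF. Blocked in 5% milk, probed overnight at 4 °C with primary antibodies (phospho- and total ERK1/2, JNK, p38, cleaved caspase-3), then HRP secondary. ECL detection with β-actin as loading control. Blots representative of three experiments.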

MDA-MB-231 [3] = test: Induction of apoptosis in human MDA-MB-231 cells assessed as late apoptotic cells at 10 uM after 24 hrs by annexin V-propidium iodide/Alexa Fluor 488 staining-based flow cytometric analysis (reference value: 2.08 to 3.78%); type: functional; method in brief: as §1
MDA-MB-231 [4] = test: Induction of apoptosis in human MDA-MB-231 cells assessed as PARP cleavage at 7.5 to 10 uM after 24 hrs by Western blot analysis; type: functional, cell-based
Method in brief: (§3)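 Cells were treated for 24 h. Lysates were made in RIPA buffer, and 40 μg protein was resolved on 10–15% SDS-PAGE and transferred to PVDF. Membranes were blocked with 5% milk and probed overnight at 4 °C with primary antibodies, then HRP secondaries. Detection was by ECL with β-actin as loading control. Blots represent three independent experiments.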

MDA-MB-231 [5] = test: Downregulation of CDK1 expression in human MDA-MB-231 cells at 7.5 to 10 uM after 24 hrs by Western blot analysis; type: functional, cell-based; method in brief: as §3
MDA-MB-231 [6] = test: Antiinvasive activity against human MDA-MB-231 cells at 2.5 uM after 48 hrs by transwell assay; type: functional, cell-based
Method in brief: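 Matrigel (growth factor reduced, diluted in serum-free medium) coated on 8 μm pore polycarbonate transwell membranes, set 2 h at 37 °C. 30 000 cells/well seeded in RPMI-1640 with 1% FBS plus compound; lower chamber had 10% FBS as chemoattractant. After 48 h, non-invaded cells were swabbed off and invaded cells were methanol-fixed and stained with 0.1% crystal violet. At least 10 random fields were counted and expressed versus control.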

MDA-MB-231 [7] = test: Downregulation of cyclin B expression in human MDA-MB-231 cells at 7.5 to 10 uM after 24 hrs by Western blot analysis; type: functional, cell-based; method in brief: as §3
MDA-MB-231 [8] = test: Induction of apoptosis in human MDA-MB-231 cells assessed as early apoptotic cells at 12.5 uM after 24 hrs by annexin V-propidium iodide/Alexa Fluor 488 staining-based flow cytometric analysis (reference value: 4.05 to 4.68%); type: functional
MDA-MB-231 [9] = test: Antimigratory activity against human MDA-MB-231 cells at 1 to 7.5 uM after 12 to 24 hrs by wound healing assay; type: functional, cell-based
Method in brief: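 2 × 10⁵ cells were plated in six-well plates and scratched with a 200 μL tip. Debris was removed, then cells were treated (0, 1, 2.5, 5, 7.5 μM; or 0–5 μM). The wound was photographed at 0, 12 and 24 h under 100× phase contrast. Area was measured as percent wound closure versus control. Three independent experiments, mean ± SEM.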

[10] = molecular target: Matrix metalloproteinase-9 (Homo sapiens) (UniProt P14780); test: Inhibition of MMP-9 in human MDA-MB-231 cells at 1 to 7.5 uM after 24 hrs by gelatin zymographic method; type: cell-based
Chain of Matrix metalloproteinase-9 (Homo sapiens) (P14780 whole entry): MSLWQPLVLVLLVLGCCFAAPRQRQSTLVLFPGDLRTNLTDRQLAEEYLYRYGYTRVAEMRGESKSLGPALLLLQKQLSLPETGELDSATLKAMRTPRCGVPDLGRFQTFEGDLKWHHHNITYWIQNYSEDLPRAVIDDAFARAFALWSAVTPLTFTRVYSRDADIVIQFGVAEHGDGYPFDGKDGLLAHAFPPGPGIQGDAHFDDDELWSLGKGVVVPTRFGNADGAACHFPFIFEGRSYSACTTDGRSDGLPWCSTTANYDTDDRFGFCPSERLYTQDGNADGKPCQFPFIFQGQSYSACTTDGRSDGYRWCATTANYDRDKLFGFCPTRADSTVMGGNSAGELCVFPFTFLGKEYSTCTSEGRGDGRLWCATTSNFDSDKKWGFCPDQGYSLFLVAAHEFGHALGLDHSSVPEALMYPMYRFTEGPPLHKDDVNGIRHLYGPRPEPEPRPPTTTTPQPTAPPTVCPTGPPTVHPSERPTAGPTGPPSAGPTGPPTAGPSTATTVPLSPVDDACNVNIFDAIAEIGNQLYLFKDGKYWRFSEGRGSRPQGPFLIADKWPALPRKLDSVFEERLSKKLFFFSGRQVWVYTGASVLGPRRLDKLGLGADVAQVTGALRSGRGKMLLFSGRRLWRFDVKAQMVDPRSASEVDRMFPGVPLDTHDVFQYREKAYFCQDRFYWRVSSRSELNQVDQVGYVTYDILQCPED
Method in brief: (§4)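 MDA-MB-231 cells, 1 × 10⁵ per well, treated 24 h with 0, 1, 2.5, 5 or 7.5 μM. Conditioned medium centrifuged and equal protein loaded on 8% SDS–PAGE containing 0.1% gelatin, run at 80 V. Triton X-100 washes, then developed 20 h at 37 °C in Tris-HCl pH 7.5 with NaCl, CaCl₂ and ZnCl₂. Coomassie stain, then destain.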

MDA-MB-231 [11] = test: Cell cycle arrest in human MDA-MB-231 cells assessed as accumulation at G0/G1 phase at 10 uM after 24 hrs by propidium iodide staining-based flow cytometric analysis (reference value: 44.3 to 47.1%); type: functional
[12] = molecular target: 72 kDa type IV collagenase (Homo sapiens) (UniProt P08253); test: Inhibition of MMP-2 in human MDA-MB-231 cells at 1 to 7.5 uM after 24 hrs by gelatin zymographic method; type: cell-based; method in brief: as §4
Chain of 72 kDa type IV collagenase (Homo sapiens) (P08253 110-660 limits assumed): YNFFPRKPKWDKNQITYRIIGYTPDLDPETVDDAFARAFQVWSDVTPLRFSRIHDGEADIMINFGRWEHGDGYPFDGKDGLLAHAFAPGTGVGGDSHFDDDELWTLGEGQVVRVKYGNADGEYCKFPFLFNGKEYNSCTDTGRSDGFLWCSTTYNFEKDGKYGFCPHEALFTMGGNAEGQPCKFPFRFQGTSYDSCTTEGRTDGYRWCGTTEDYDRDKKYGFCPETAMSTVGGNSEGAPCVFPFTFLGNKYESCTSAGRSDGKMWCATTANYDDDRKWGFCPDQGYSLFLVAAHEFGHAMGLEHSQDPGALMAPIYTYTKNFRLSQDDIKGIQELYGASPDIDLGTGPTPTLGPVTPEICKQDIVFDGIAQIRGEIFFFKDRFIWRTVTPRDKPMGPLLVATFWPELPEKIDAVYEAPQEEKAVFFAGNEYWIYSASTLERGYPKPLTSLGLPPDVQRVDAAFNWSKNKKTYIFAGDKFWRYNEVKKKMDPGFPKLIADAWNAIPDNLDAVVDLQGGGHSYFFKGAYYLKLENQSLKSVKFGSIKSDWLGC

MDA-MB-231 [13] = test: Downregulation of CDC25C expression in human MDA-MB-231 cells at 7.5 to 10 uM after 24 hrs by Western blot analysis; type: functional, cell-based; method in brief: as §3
MDA-MB-231 [14] = test: Downregulation of Bcl-XL expression in human MDA-MB-231 cells at 7.5 to 10 uM after 24 hrs by Western blot analysis; type: functional, cell-based; method in brief: as §3
MDA-MB-231 [15] = test: Cell cycle arrest in human MDA-MB-231 cells assessed as accumulation at S phase at 10 uM after 24 hrs by propidium iodide staining-based flow cytometric analysis (reference value: 32.5 to 34.7%); type: functional
MDA-MB-231 [16] = test: Upregulation of cleaved caspase-3 expression in human MDA-MB-231 cells at 7.5 to 10 uM after 24 hrs by Western blot analysis; type: functional, cell-based; method in brief: as §2
MDA-MB-231 [17] = test: Downregulation of Bcl-2 expression in human MDA-MB-231 cells at 7.5 to 10 uM after 24 hrs by Western blot analysis; type: functional, cell-based; method in brief: as §3
[18] = molecular target: Mitogen-activated protein kinase; ERK1/ERK2 (Homo sapiens) (UniProt P27361+P28482); test: Inhibition of ERK1/2 phosphorylation in human MDA-MB-231 cells at 7.5 to 10 uM after 24 hrs by Western blot analysis; type: cell-based; method in brief: as §2
Chain of Mitogen-activated protein kinase; ERK1/ERK2 (Homo sapiens) (P27361 whole entry, looked up): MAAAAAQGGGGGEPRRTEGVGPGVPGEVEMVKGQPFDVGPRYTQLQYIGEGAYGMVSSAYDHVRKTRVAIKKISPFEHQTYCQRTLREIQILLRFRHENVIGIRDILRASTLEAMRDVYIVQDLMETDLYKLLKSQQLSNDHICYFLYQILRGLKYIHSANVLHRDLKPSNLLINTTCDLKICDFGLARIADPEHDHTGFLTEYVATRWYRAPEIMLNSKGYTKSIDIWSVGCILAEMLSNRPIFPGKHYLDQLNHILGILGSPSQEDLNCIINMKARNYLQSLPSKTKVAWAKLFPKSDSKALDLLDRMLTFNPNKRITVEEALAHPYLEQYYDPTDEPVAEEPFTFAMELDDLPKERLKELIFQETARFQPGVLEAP
Chain of Mitogen-activated protein kinase; ERK1/ERK2 (Homo sapiens) (P28482 whole entry, looked up): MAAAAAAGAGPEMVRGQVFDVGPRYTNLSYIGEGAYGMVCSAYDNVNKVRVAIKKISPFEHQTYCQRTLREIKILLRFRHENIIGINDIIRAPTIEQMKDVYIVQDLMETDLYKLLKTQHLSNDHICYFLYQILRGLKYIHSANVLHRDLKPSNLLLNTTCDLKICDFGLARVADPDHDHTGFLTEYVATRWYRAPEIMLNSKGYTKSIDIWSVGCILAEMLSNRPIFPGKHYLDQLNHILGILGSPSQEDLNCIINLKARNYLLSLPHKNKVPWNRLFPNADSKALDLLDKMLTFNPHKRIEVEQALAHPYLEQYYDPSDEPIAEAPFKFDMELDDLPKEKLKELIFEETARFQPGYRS

[19] = molecular target: MAP kinase p38 (Homo sapiens) (UniProt O15264+Q15759+Q16539+P53778); test: Induction of p38 MAPK phosphorylation in human MDA-MB-231 cells at 7.5 to 10 uM after 24 hrs by Western blot analysis; type: cell-based; method in brief: as §2
MCF7 = test: Cytotoxicity against human MCF7 cells assessed as growth inhibition after 24 to 72 hrs by MTT assay; type: functional, cell-based
Method in brief: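 About 5000 cells/well were grown 24 h in RPMI-1640 with 10% FBS, then given fresh medium with compound at various concentrations (from 10 mM DMSO stocks) for 24, 48 and 72 h. MTT (5 mg/mL stock) was added for 2 h and formazan dissolved in DMSO. Absorbance was read at 595 nm and expressed as percent proliferation versus DMSO control.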

MDA-MB-231 [20] = test: Cell cycle arrest in human MDA-MB-231 cells assessed as accumulation at G2/M phase at 10 uM after 24 hrs by propidium iodide staining-based flow cytometric analysis (reference value: 18.2 to 23.1%); type: functional
MDA-MB-231 [21] = test: Downregulation of survivin expression in human MDA-MB-231 cells at 7.5 to 10 uM after 24 hrs by Western blot analysis; type: functional, cell-based; method in brief: as §3

inhibition [2]	inhibition [10]	inhibition [12]	inhibition [18]	Activity [19]	SMILES	Activity (MDA-MB-231 [1]) [%]	Activity (MDA-MB-231 [3]) [%]	Activity (MDA-MB-231 [4])	Activity (MDA-MB-231 [5])	Activity (MDA-MB-231 [6])	Activity (MDA-MB-231 [7])	Activity (MDA-MB-231 [8]) [%]	Activity (MDA-MB-231 [9])	Activity (MDA-MB-231 [11]) [%]	Activity (MDA-MB-231 [13])	Activity (MDA-MB-231 [14])	Activity (MDA-MB-231 [15]) [%]	Activity (MDA-MB-231 [16])	Activity (MDA-MB-231 [17])	IC50 (MCF7) [µM]	further results
Active	Active	Active	Active	Active	COC(=O)c1cc2c3ccccc3[nH]c2c2cn(-c3ccc(C)cc3Br)c[n+]12.[Cl-]	17.42	25.32	Active	Active	Active	Active	64.96	Active	35.3	Active	Active	26.3	Active	Active	6.9	Activity (MDA-MB-231 [20]): 38.2%; Activity (MDA-MB-231 [21]): Active
Active	Active	Active	Active	Active	COC(=O)c1cc2c3ccccc3[nH]c2c2cn(-c3ccc(C(F)(F)F)cc3)c[n+]12.[Cl-]	13.43	14.31	Active	Active	Active	Active	31.17	Active	31.1	Active	Active	29.7	Active	Active	14.2	Activity (MDA-MB-231 [20]): 39%; Activity (MDA-MB-231 [21]): Active
–	–	–	–	–	COC(=O)c1cc2c3ccccc3[nH]c2c2cn(-c3ccc(F)cc3Cl)c[n+]12.[Cl-]	–	11.92	–	–	–	–	–	–	–	–	–	–	–	–	6.8	–
